Compound activity as filed in PubChem.
Rows were chosen to be rich in hits. Some 4.3% of all compounds tested hit in one or more screens of this group.
RAM inhibit: yeast RAM network inhibition; S. cerevisiae dse1pr::URA3 reporter, 5-FOA growth OD615, 2 d; analog-sensitive cbk1-as2 kinase mutant strain; inhibition, % at 50 µM; 190,000 tested, 1.8% active; AID 868;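 active means inhibition above a set limit, 3 SD over mean compound inhibition, cut at about 8.4% in these data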;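 further: inhibition rescues growth on 5-FOA so higher OD means more RAM inhibition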
Yeast growth inh: yeast BB579 growth reduction in restrictive medium. S. cerevisiae BB579 growth, OD615, 48 h. inhibition, % at 10 µM. 140,000 tested, 0.51% active;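 active means inhibition above a set limit, 3 SD over the mean compound inhibition, cut at about 44% in these data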
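Material: Saccharomyces cerevisiae DeaD strain BB579, replicative lifespan model yeast; buffer or medium: CSMM-D restrictive synthetic medium containing dextrose (glucose); compound: 10 µM single dose, DMSO 0.25%; timing: 48 h compound exposure at 30 °C after 4 h preincubation; signal: turbidity as optical density at 615 nm; benchmarks: positive control amphotericin B 10 µg/mL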
Yeast life ext: yeast lifespan extension; S. cerevisiae growth with nicotinamide, OD615; deaD strain in restrictive glucose medium; inhibition of the nicotinamide effect, % at 10 µM; 130,000 tested, 0.68% active; AID 775;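 active means inhibition above a set limit, placed 3 SD over the median of all compounds, cut at about 26% in these data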
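Assay system: engineered S. cerevisiae DeaD replicative-lifespan strain, galactose-grown log-phase cells; Buffer or medium: CSMM-D glucose medium, restrictive; Probe or stimulus: nicotinamide 1.5 mM; Compound: single dose 10 µM compound, 0.25% DMSO; Schedule: 4 h preincubation then 48 h treatment at 30 °C; Technique: OD615 measurement.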
WT yeast gro inh: growth inhibition of WT yeast, mitochondrial fusion screen; mitochondrial fusion phenotypic screen, WT strain; inhibition, % at 10 µM; 190,000 tested, 2.1% active; in the data active means inhibition above about 58%; tested in S. cerevisiae
RAM 5-FOA: RAM network inhibition, efflux-deficient strain. shares compounds with RAM inhibit. S. cerevisiae efflux-deficient reporter strain, 5-FOA growth OD615, 2 days. max inhibition, %. 1,200 tested, under 10 active; call rule not given here
Large screens that a line does not name were inactive (follow-up assays come after a bar, where shown).

c1ccc2[nH]c(CN3CCN(c4ncnc5c4oc4ccccc45)CC3)nc2c1	none
O=C1CC(C(=O)Nc2cc(Cl)ccc2Cl)n2ncnc2N1 (centres undefined)	none (no result: Yeast growth inh, Yeast life ext)
CC1(C)CC(=O)C(C=Nc2ccc3cn[nH]c3c2)=C(O)C1	none
O=C(c1cc(COc2ccc(F)cc2Cl)on1)N1CCCC(c2ccccc2)C1 (centres undefined)	RAM inhibit 13.1 (no result: Yeast growth inh, Yeast life ext) | RAM 5-FOA inactive
CC(OC(=O)c1ccccc1NS(=O)(=O)c1cccc(C(F)(F)F)c1)C(=O)N(C)Cc1ccccc1 (centres undefined)	RAM inhibit 12.6 | RAM 5-FOA inactive
COc1ccc(C(=O)c2ccccc2)c(OCC(=O)N(C)C)c1	none (no result: Yeast growth inh, Yeast life ext)
CCCC1S/C(=N/N=C/c2ccc(OC)cc2)N(Cc2ccc(OC)cc2)C1=O (centres undefined)	RAM inhibit 13.2 | RAM 5-FOA inactive
CCCCCOc1ccc(NC(=O)c2cc(SC)ccc2Cl)cc1	RAM inhibit 13.1 | RAM 5-FOA inactive
O=C1c2ccccc2C(=O)N1CCc1c[nH]c2ccc(O)cc12	none (no result: Yeast growth inh, Yeast life ext)
O=C(O)CCCCn1c(SCc2ccccc2Cl)nc2ccsc2c1=O	RAM inhibit 16.9 (no result: Yeast growth inh, Yeast life ext) | RAM 5-FOA inactive
CC(C)(C)OC(=O)COc1cc(O)c2c(=O)cc(-c3ccccc3)oc2c1	RAM inhibit 11.6 | RAM 5-FOA inactive
O=C(COc1ccccc1Cl)Nc1cc(Cl)ccc1Oc1ccccc1	RAM inhibit 13.8 | RAM 5-FOA inactive
Cc1ccc(NC(=S)N(Cc2cccc(Br)c2)CC2CCC(C(=O)O)CC2)cc1 (centres undefined)	none (no result: Yeast growth inh, Yeast life ext)
Cn1c(CCCOc2ccc(Cl)cc2Cl)nnc1SCC(=O)Nc1cccc(F)c1	none
CCOc1ccc(S(=O)(=O)N(C)c2ccc(OCC(=O)OCc3c(C)noc3C)cc2)cc1	RAM inhibit 12.3 | RAM 5-FOA inactive
COC(=O)c1c(NC(=O)c2ccccc2)sc(Cc2ccccc2)c1C	RAM inhibit 12.0, WT yeast gro inh 68.3 | RAM 5-FOA inactive
CC(C)C1Oc2ccccc2N(CC(=O)N(Cc2ccncc2)Cc2ccco2)C1=O (centres undefined)	none (no result: Yeast life ext)
CCN(CCNC(=O)C1CCN(Cc2nc(-c3ccc(Cl)cc3)oc2C)CC1)c1ccccc1	none
O=C(c1ccc2c(Cl)c3c(nc2c1)CCCC3)N1CCN(c2ccc(F)cc2)CC1	none
O=C(COC(=O)c1cc(-c2cccc(Br)c2)nc2ccccc12)NCC1CCCO1 (centres undefined)	RAM inhibit 15.3, WT yeast gro inh 71.1 (no result: Yeast growth inh, Yeast life ext) | RAM 5-FOA inactive
CCCCN(CCCC)c1nc2ccccc2nc1NS(=O)(=O)c1ccc(NC(C)=O)cc1	none
CCN(CC)S(=O)(=O)c1cccc(-c2nnc(SCCOc3ccc(Cl)cc3)o2)c1	RAM inhibit 15.9 | RAM 5-FOA inactive
CCCNC(=O)NC(=O)COC(=O)c1ccc(S(=O)(=O)N(C)c2ccccc2OC)cc1	none (no result: Yeast growth inh, Yeast life ext)
Clc1ccc(-c2csc(Nc3ccccc3)[n+]2Cc2ccco2)c(Cl)c1	RAM inhibit 14.0, WT yeast gro inh 72.3 (no result: Yeast growth inh, Yeast life ext) | RAM 5-FOA inactive
Cc1[nH]c2ccccc2c1C(=O)C(=O)N1CC=C(c2ccccc2)CC1	none
Cc1ccc(SCC(=O)Nc2ccc(F)cc2[N+](=O)[O-])cc1C	RAM inhibit 14.6 | RAM 5-FOA inactive
CCNC(=O)NC(=O)C(C)OC(=O)CCCSc1nc2ccccc2s1 (centres undefined)	none
O=[N+]([O-])c1ccccc1Nc1c2ccccc2nc2ccccc12	none (no result: Yeast growth inh, Yeast life ext)
Cc1cccc(C2(c3cccc(C)c3)CC2C(=O)NCC2CCCO2)c1 (centres undefined)	none
Cc1ccc2ncnc(NCCCCCC(=O)O)c2c1	none (no result: Yeast growth inh, Yeast life ext)
COc1ccc(CCN=C(N)NS(=O)(=O)c2ccc3ccccc3c2)cc1	none
CCCCn1c(N)c(N(CCOC)C(=O)CCc2ccc(OC)cc2)c(=O)[nH]c1=O	none
Nc1nc(SCC(=O)NCc2ccc(F)cc2)[nH]c(=O)c1NC(=O)c1ccc(Cl)cc1	RAM inhibit 11.7 | RAM 5-FOA inactive
Cc1ccc(-c2cccc(OC(=O)c3ccccc3F)c2)cc1	RAM inhibit 14.5 | RAM 5-FOA inactive
COC(=O)c1ccc(CSc2nc(-c3ccco3)cc(C(F)(F)F)n2)o1	RAM inhibit 17.8 | RAM 5-FOA inactive
Brc1ccccc1-c1nnc2sc(Cc3ccccc3)nn12	RAM inhibit 33.4 | RAM 5-FOA inactive
CCOC(=O)C1CN(S(=O)(=O)c2cccc(C(F)(F)F)c2)c2cc(CC(=O)OC)ccc2O1 (centres undefined)	RAM inhibit 15.8 | RAM 5-FOA inactive
Cc1ccc(S(=O)(=O)N2CCN(C(=O)C3COc4ccccc4O3)CC2)cc1C (centres undefined)	RAM inhibit 17.1 | RAM 5-FOA inactive
CC1=CC(C)(C)N(S(=O)(=O)c2ccc(F)cc2)c2ccccc21	none
Cc1cc(C)c(C)c(S(=O)(=O)N2CCC(C(=O)OCC(=O)N3c4ccccc4NC(=O)C3(C)C)CC2)c1C	RAM inhibit 12.1 | RAM 5-FOA inactive
CCc1ccc(C(C)NC(=O)Cn2cnc3c(=O)n(C)c(=O)n(C)c32)cc1 (centres undefined)	none (no result: Yeast life ext)
CCCN1C(=O)/C(=c2\sc3nc(=O)c(Cc4ccc(C)cc4)nn3c2=O)c2ccccc21	RAM inhibit 12.2 (no result: Yeast growth inh, Yeast life ext) | RAM 5-FOA inactive
O=C(CSc1nc2c(cnn2-c2ccccc2)c(=O)[nH]1)N1N=C(c2cccs2)CC1c1ccc(F)cc1 (centres undefined)	RAM inhibit 12.5 | RAM 5-FOA inactive
CSc1nnnn1-c1ccc(Cl)cc1	none (no result: Yeast growth inh, Yeast life ext)
O=C(/C=C/c1ccccc1Cl)c1cccnc1	none
FC(F)(F)c1cccc(NC(=S)NC(c2ccccc2)c2ccccc2)c1	RAM inhibit 15.6 | RAM 5-FOA inactive
O=C(C(Sc1ccccc1)c1ccccc1)N1CCN(c2ccccc2)CC1 (centres undefined)	RAM inhibit 21.4 | RAM 5-FOA inactive
Cc1ccccc1NC(=O)CCCSc1nc2ccccc2s1	RAM inhibit 18.1 | RAM 5-FOA inactive
CCOC(=O)C1CCN(S(=O)(=O)C(F)(F)c2nc3ccccc3s2)CC1	none | RAM 5-FOA inactive
C=C(C)c1cccc(C(C)(C)NC(=O)Nc2ncccn2)c1	none
O=C(COC(=O)CC(c1ccccc1)c1ccccc1)NCc1ccc(Cl)cc1	RAM inhibit 13.3, WT yeast gro inh 63.4 | RAM 5-FOA inactive
Cc1ccc(Cl)cc1NC(=O)Nc1cccs1	none (no result: Yeast growth inh, Yeast life ext)
COC(c1ccccc1)c1nnc(CCC(=O)NCCC(C)C)o1 (centres undefined)	none (no result: Yeast growth inh, Yeast life ext)
COc1ccc(C2C(C(=O)c3ccco3)=C(O)C(=O)N2c2nnc(C)s2)cc1 (centres undefined)	none (no result: Yeast growth inh, Yeast life ext)
Fc1ccc(C2CC(c3cccs3)=NN2c2ccccc2)cc1 (centres undefined)	RAM inhibit 12.0 (no result: Yeast growth inh, Yeast life ext) | RAM 5-FOA inactive
C=CCN(CC=C)S(=O)(=O)c1ccc(NC(=O)COc2ccccc2OC)cc1	RAM inhibit 15.0 (no result: Yeast life ext) | RAM 5-FOA inactive
O=C(COc1ccccc1)c1cn(CC(=O)N2CCCC2)c2ccccc12	none (no result: Yeast growth inh, Yeast life ext)
CNC(=O)C1CC(=O)N(Cc2ccccc2)C(=Nc2ccc(OC)cc2)S1 (centres undefined)	none
CCCCNC(=S)N(C)/N=C/c1ccc(OCC(=O)Nc2ccc(OC)cc2)c(OC)c1	RAM inhibit 15.1 | RAM 5-FOA inactive
